Data on 25 compounds can be found in ChEMBL document CHEMBL2040713, “Finger-loop inhibitors of the HCV NS5b polymerase. Part 1: Discovery and optimization of novel 1,6- and 2,6-macrocyclic indole series” (Bioorg Med Chem Lett, 2012).

For one data set, the system named is Hepatitis C virus. The experiment in a line: Antiviral activity against HCV infected in human […] cells assessed as inhibition of viral RNA replication. Format: functional, organism-based, Hepacivirus hominis. The procedure, abridged: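 Replicon assay: subgenomic HCV RNA replication in Huh-7 cells carrying a bicistronic expression construct. Inhibition expressed as EC50.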

A short description of data set [1]: Inhibition of purified HCV NS5B Cdelta21 polymerase. Also on record: species or system Hepacivirus hominis.
Data set [2] is described as follows: Drug metabolism in human liver microsomes at 5 uM after 15 mins. Format: ADME, Microsome. The note with it: read-out: Drug metabolism. (In general: Liver microsomes are vesicles of endoplasmic reticulum, rich in cytochrome P450 enzymes.)
Data set [3] can be described thus: Half life in Sprague-Dawley rat at 2 mg/kg, iv and 10 mg/kg, po. Format: ADME, organism-based. The note with it: in vivo. Put shortly: (§1)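 Sprague–Dawley rats, single dose. IV arm at 2 mg/kg in PEG400/saline (70:30), with plasma kinetics determined. Oral arm at 10 mg/kg in PEG400 containing 2% Vitamin E TPGS, compared against the iv data.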
A short description of data set [4]: Clearance in Sprague-Dawley rat at 2 mg/kg, iv and 10 mg/kg, po. It counts as ADME, organism-based. As to conditions: in vivo. The procedure, abridged:
as §1

Data set [5] can be described thus: Drug metabolism in rat liver microsomes at 5 uM after 15 mins. Format: ADME, Microsome. The note with it: read-out: Drug metabolism.
Data set [6] is described as follows: Volume of distribution at steady state in Sprague-Dawley rat at 2 mg/kg, iv and 10 mg/kg, po. It counts as ADME, organism-based. The note with it: in vivo, read-out: Vdss. Put shortly: as §1
Data set [7] in a line: Ratio of drug level in liver to plasma in Sprague-Dawley rat at 2 mg/kg, iv and 10 mg/kg, po after 7 hrs. It counts as ADME, organism-based. Put shortly:
(§2)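 Sprague–Dawley rats given 2 mg/kg iv in PEG400/saline (70:30) or 10 mg/kg po in PEG400 with 2% Vitamin E TPGS. Liver concentration (ng/g) measured 7 h post dose. Liver-to-plasma ratio taken at the same time.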

The nature of data set [8]: Drug level in Sprague-Dawley rat liver at 2 mg/kg, iv and 10 mg/kg, po after 7 hrs. Format: ADME, organism-based. As to conditions: read-out: Drug uptake. Put shortly:
as §2

Data set [9] is described as follows: Oral bioavailability in Sprague-Dawley rat at 10 mg/kg. It counts as ADME, organism-based. As to conditions: in vivo. Put shortly:
as §1

The subject of the next data set is Liver microsomes. The experiment in a line: Metabolic stability in human liver microsomes assessed as glutathione conjugates formation at 40 uM in presence of glutathione. It counts as ADME, Microsome. The procedure, abridged: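 Human liver microsomes (1 mg/mL protein) in 100 mM KPi, pH 7.4, with 5 mM MgCl2, 1 mM EDTA and 2 mM NADPH. Trapping agent was 2 mM GSH, or a GSH/stable-label GSH mix (1 mM/1 mM). Compound at 40 µM final, added from a 20 mM stock. Read-out was glutathione conjugate formation.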

Data set [10] is described as follows: Efflux ratio of compound permeability in human Caco2 cells. Format: ADME, cell-based. As to conditions: Caco-2. A general note: Caco-2 cells form a polarised layer with tight junctions and transporters.
A short description of data set [11]: Apparent permeability from apical to basolateral side of human Caco2 cells. Format: ADME, cell-based. The note with it: Caco-2.

With `CN1CCCCNC(=O)Cn2c(-c3ccoc3)c(C3CCCCC3)c3ccc(cc32)C(=O)NS1(=O)=O`, in the data set with Hepatitis C virus, the 50% effective concentration (EC50) amounted to 1580 nM. Besides, inhibition in data set [1] was half-maximal at 110 nM (IC50).
The corresponding values for `COc1ccc(-c2c(C3CCCCC3)c3ccc4cc3n2CC(=O)NCCCCN(C)S(=O)(=O)NC4=O)cc1` are 1760 nM and 180 nM.
The corresponding values for `COc1ccc(-c2c(C3CCCCC3)c3ccc4cc3n2CC(=O)NCCN(C)CCNS(=O)(=O)NC4=O)cc1` are 3470 nM and 440 nM.
With `COc1ccc(-c2c(C3CCCCC3)c3ccc4cc3n2CC(=O)NN(C)CCN2CCN(CC2)S(=O)(=O)NC4=O)cc1`, in the data set on Hepatitis C virus, the EC50 was determined as 3500 nM.
Same read-out and setting: next, `COc1ccc(-c2c(C3CCCCC3)c3ccc4cc3n2CC(=O)NCCCCCN(C)S(=O)(=O)NC4=O)cc1`: 350 nM.
`CN1CCCCCNC(=O)Cn2c(-c3ccc(Cl)cc3)c(C3CCCCC3)c3ccc(cc32)C(=O)NS1(=O)=O`: the EC50 in the data set with Hepatitis C virus is 590 nM. In addition, the IC50 in data set [1] was 190 nM.
On to `CN1CCCCCNC(=O)Cn2c(-c3ccccc3)c(C3CCCCC3)c3ccc(cc32)C(=O)NS1(=O)=O`, for which, in the data set with Hepatitis C virus, the EC50 came out at 430 nM.
For the compound `CN1CCCCN(C)S(=O)(=O)NC(=O)c2ccc3c(C4CCCCC4)c(-c4ccc(Cl)cc4)n(c3c2)CC1=O`, the half-maximal effective concentration (EC50) in the data set on Hepatitis C virus was 530 nM.
Turning to `CN1CCCCNC(=O)COc2ccccc2-c2c(C3CCCCC3)c3ccc(cc3n2C)C(=O)NS1(=O)=O`, the concentration giving a half-maximal response (EC50) in the data set on Hepatitis C virus was determined as 7560 nM. Further, it took 1900 nM to reach half-maximal inhibition in [1] (IC50).
In the case of `CN1CCCCN(C)S(=O)(=O)NC(=O)c2ccc3c(C4CCCCC4)c(n(C)c3c2)-c2ccccc2OCC1=O`, the metabolised at 0.25 h, 5 µM in [2] is 92%; in data set [5], 60%. Further, the half-life in [3] is 18 min. This compound also gave a clearance in data set [4] of 128 mL/min/kg. In addition, the Vd in data set [6] came out at 2.6 L/kg. For the same compound, in [7], the Kp at 7 h stood at 99. The concentration for a half-maximal effect (EC50) in the data set on Hepatitis C virus stood at 310 nM. Further, the concentration at 7 h in data set [8] was 1520 ng/g. Besides, the IC50 in [1] turned out to be 97 nM. This compound also showed a bioavailability in [9] of 9%.
With `COc1ccc2c(c1)OCC(=O)N(C)CCCCN(C)S(=O)(=O)NC(=O)c1ccc3c(C4CCCCC4)c-2n(C)c3c1`, the metabolised at 0.25 h, 5 µM in [2] came to 96%; in data set [5], 64%. Moreover, the concentration giving a half-maximal response (EC50) with Hepatitis C virus is 170 nM. In [1], the IC50 is 54 nM.
On the same counts, the results for `CN1CCCCCNC(=O)COc2ccccc2-c2c(C3CCCCC3)c3ccc(cc3n2C)C(=O)NS1(=O)=O` are 71%, 44%, 180 nM and 33 nM.
For the compound `CN1CCCCCNC(=O)COc2ccc(F)cc2-c2c(C3CCCCC3)c3ccc(cc3n2C)C(=O)NS1(=O)=O`, the metabolised at 0.25 h, 5 µM was 59% in data set [2] and 56% in data set [5]. Besides, the EC50 in the data set on Hepatitis C virus worked out at 680 nM. This compound came in with an IC50 in data set [1] of 88 nM.
The corresponding values for `CN1CCCCCNC(=O)COc2cc(F)ccc2-c2c(C3CCCCC3)c3ccc(cc3n2C)C(=O)NS1(=O)=O` are 81%, 58%, 460 nM and 110 nM.
`COc1ccc2c(c1)OCC(=O)N(C)CCOCCN(C)S(=O)(=O)NC(=O)c1ccc3c(C4CCCCC4)c-2n(C)c3c1`: the metabolised at 0.25 h, 5 µM in data set [2] came out at 69%; in data set [5] it was 52%. Also, the EC50 with Hepatitis C virus is 150 nM. Further, in data set [1], half-maximal inhibition (IC50) was put at 56 nM.
For the compound `CN1CCOCCN(C)S(=O)(=O)NC(=O)c2ccc3c(C4CCCCC4)c(n(C)c3c2)-c2ccccc2OCC1=O`, the values for the metabolised at 0.25 h, 5 µM in data set [2] and in [5] were 65% and 50%, respectively. In data set [3], this compound had a half-life of 60 min. In addition, the clearance in [4] was 115 mL/min/kg. The Vd in data set [6] amounted to 7 L/kg. In data set [7], the partition ratio (Kp) at 7 h amounted to 64. Moreover, the EC50 in the data set on Hepatitis C virus came out at 190 nM. Moreover, the concentration at 7 h in data set [8] is 1720 ng/g. Besides, the 50% inhibitory concentration (IC50) in data set [1] was 110 nM. Besides, the bioavailability in data set [9] came to 14%. Besides, in the data set on Liver microsomes, the Stability entry was “Stable”.
Take `CC(C)n1c2c(C3CCCCC3)c3ccc(cc31)C(=O)NS(=O)(=O)N(C)CCOCCN(C)C(=O)COc1ccccc1-2`: the metabolised at 0.25 h, 5 µM in data set [2] amounted to 64%; in data set [5], 35%. Besides, the EC50 with Hepatitis C virus turned out to be 11900 nM. This compound also had an IC50 in data set [1] of 1660 nM.
Take `CN1CCOCCN(C)S(=O)(=O)NC(=O)c2ccc3c(C4CCCCC4)c(n(C4CCCC4)c3c2)-c2ccccc2OCC1=O`: the metabolised at 0.25 h, 5 µM in data set [2] is 74%; in data set [5] it was 40%. Also, the 50% effective concentration (EC50) with Hepatitis C virus stood at 15700 nM. In data set [1], this compound yielded an IC50 of 1490 nM.
On the same counts, the results for `CN1CCN2CCN(CC2)C(=O)COc2ccccc2-c2c(C3CCCCC3)c3ccc(cc3n2C)C(=O)NS1(=O)=O` are 56%, 35%, 240 nM and 140 nM.
On the same counts, the results for `O=C1Cn2c(-c3ccoc3)c(C3CCCCC3)c3ccc(cc32)C(=O)NCC/C=C/CCN1` are above 95%, above 95%, 3400 nM and 2200 nM.
The corresponding values for `O=C1Cn2c(-c3ccoc3)c(C3CCCCC3)c3ccc(cc32)C(=O)NCCCCCCN1` are above 95%, above 95%, 4300 nM and 9500 nM.
Regarding `O=C1Cn2c(-c3ccoc3)c(C3CCCCC3)c3ccc(cc32)C(=O)NCC/C=C/CCCN1`, the metabolised at 0.25 h, 5 µM in [2] and in data set [5] was above 95% each time. Also, the EC50 with Hepatitis C virus was found to be 2600 nM.
As to `O=C1Cn2c(-c3ccoc3)c(C3CCCCC3)c3ccc(cc32)C(=O)NS(=O)(=O)C/C=C/CCN1`, the efflux ratio in data set [10] is above 25. In addition, in the data set on Hepatitis C virus, the 50% effective concentration (EC50) amounted to 7500 nM. Further, the apical-to-basolateral permeability (Papp A→B) in [11] is below 1 ×10⁻⁶ cm/s.
As for `CN1C/C=C/CCNC(=O)Cn2c(-c3ccoc3)c(C3CCCCC3)c3ccc(cc32)C(=O)NS1(=O)=O`, the EC50 in the data set on Hepatitis C virus was 720 nM.
With `CN1CCCCCNC(=O)Cn2c(-c3ccoc3)c(C3CCCCC3)c3ccc(cc32)C(=O)NS1(=O)=O`, the values for the metabolised at 0.25 h, 5 µM in data set [2] and in data set [5] were 67% and 63%, respectively. This compound also showed a half-life in data set [3] of 24 min. This compound showed a clearance in [4] of 123 mL/min/kg. For the same compound, the Vd in [6] worked out at 2.4 L/kg. Moreover, the Kp at 7 h in data set [7] is 150. Moreover, the EC50 in the data set on Hepatitis C virus turned out to be 790 nM. Besides, in data set [8], the concentration at 7 h was determined as 3740 ng/g. In data set [9], this compound yielded a bioavailability of 40%.

As a reminder, the EC50 is the midpoint of the concentration-response curve. By IC50 is commonly meant the point on the concentration scale where inhibition reaches its midpoint. Broadly, the half-life is how long it takes for the measured level to halve. The low end stands for rapid decline, the high end for slow decline. As usually defined, the Kp is tissue or fluid exposure divided by exposure in the circulation. In general, bioavailability refers to the share of a dose that reaches the circulation, judged against a reference dose that is usually intravenous. The low end stands for poor availability, the high end for good availability. Broadly, the efflux ratio is a quotient of directional permeabilities that is used to spot active efflux. A word on the Papp A→B: it is the apparent permeability from the apical to the basolateral side of a cell layer.
